Bioassay records from PubChem.
Most compounds without a hit are left out; they make up all but 2.5% or so of the library.
DSG3 Ab inh: inhibitors of pemphigus antibody binding to human desmoglein-3; DSG3-coupled beads, scFv-anti-DSG3-GFP binding, flow cytometry; hits give low values; 310,000 tested, 0.48% active; P32926; binding (percent of control), % at 10 µM; AID 588358;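 active = binding more than 3 SD below its plate's average and above zero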;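 also: hits lower antibody fragment binding to DSG3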
MBD2 inh: blocks human MBD2 binding to methylated DNA | Q9UBB5 | 370,000 tested, 0.31% active | AID 686964 | TR-FRET, MBD2 binding to methylated oligonucleotide | inhibition, % at 4.4 µM; in the data active = inhibition above about 13%
UHRF1 MBD2 ctr: UHRF1 methyl-DNA binding inhibition | Q96T88 | UHRF1 binding to methylated oligo, TR-FRET | inhibition, % at 4.4 µM | 370,000 tested, 0.75% active | AID 687016; in the data active = inhibition above about 21%;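 also: UHRF1 SRA domain binding a hemimethylated CpG hairpin DNA probe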
Target sequence (Q96T88 whole entry, looked up, the tested form may be a part): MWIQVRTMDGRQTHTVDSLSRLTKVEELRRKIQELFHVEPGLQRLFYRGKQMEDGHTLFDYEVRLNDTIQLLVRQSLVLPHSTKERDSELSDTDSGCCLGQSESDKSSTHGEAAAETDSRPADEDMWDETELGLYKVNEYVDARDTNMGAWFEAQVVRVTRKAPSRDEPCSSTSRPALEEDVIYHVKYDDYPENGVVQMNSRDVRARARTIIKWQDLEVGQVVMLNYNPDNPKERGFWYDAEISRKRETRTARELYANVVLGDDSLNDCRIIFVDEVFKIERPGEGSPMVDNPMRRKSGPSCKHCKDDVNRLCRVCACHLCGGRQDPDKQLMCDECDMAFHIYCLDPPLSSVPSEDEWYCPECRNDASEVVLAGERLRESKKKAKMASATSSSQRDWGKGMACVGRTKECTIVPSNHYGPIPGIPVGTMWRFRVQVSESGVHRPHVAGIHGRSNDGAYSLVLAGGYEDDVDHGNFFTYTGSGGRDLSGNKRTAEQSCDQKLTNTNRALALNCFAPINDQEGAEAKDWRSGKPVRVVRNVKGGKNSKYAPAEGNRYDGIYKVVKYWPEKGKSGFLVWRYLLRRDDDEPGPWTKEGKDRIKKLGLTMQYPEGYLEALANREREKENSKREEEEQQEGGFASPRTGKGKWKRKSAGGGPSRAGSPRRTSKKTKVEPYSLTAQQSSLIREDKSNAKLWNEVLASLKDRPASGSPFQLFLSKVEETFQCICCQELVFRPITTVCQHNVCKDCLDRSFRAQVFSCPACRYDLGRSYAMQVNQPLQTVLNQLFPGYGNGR
DNMT1 block: DNMT1 (human) enzyme inhibition; P26358; DNMT1 molecular beacon, Hinp1I cleavage, fluorescence; inhibition (reported as % activation of signal), % at 10 µM; 360,000 tested, 0.83% active; in the data active = inhibition above about 50%
SUMO1 PPI mod: SUMO1-SIM interaction modulation; inhibition, % at 20 µM; SUMO1 binding to a labelled peptide, TR-FRET, 1 h; P63165; AID 602429; 360,000 tested, 0.33% active; in the data active = inhibition above about 37%
NS3 helicase inh: blocks Hepatitis C virus NS3 helicase unwinding. NS3 helicase DNA unwinding, Cy5 molecular beacon fluorescence. inhibition, % at 10.9 µM. 290,000 tested, 0.56% active. AID 1800;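 active = inhibition above the mean of all tested compounds plus 3 SD, set per campaign, cut at about 35% in these data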
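Assay system – hepatitis C virus NS3 helicase domain fragment enzyme · Buffer or medium – MOPS pH 6.5, MgCl2, DTT, Tween20, BSA · Reagent – Cy5/quencher beacon DNA duplex and ATP to start · Compound – single 10.9 µM dose · Timing – 1 h at 25 °C · Technique – Cy5 beacon fluorescence read at start and 1 h · Measure – % inhibition of unwinding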
Numbers stand for hits.

`CN(C)C(CNC(=O)c1cccc(OC(F)F)c1)c1ccco1` (stereo not given) gave DSG3 Ab inh inactive, MBD2 inh inactive, UHRF1 MBD2 ctr inactive, DNMT1 block inactive, SUMO1 PPI mod inactive and NS3 helicase inh inactive.
`CCOC(=O)c1cc(C(=O)OCC)cc(-n2c(C)cc(C(=O)CN3CCOCC3)c2C)c1` gave DSG3 Ab inh inactive, MBD2 inh inactive, UHRF1 MBD2 ctr inactive, DNMT1 block inactive, SUMO1 PPI mod inactive and NS3 helicase inh inactive.
For CCCOc1ccc(C(=O)N/N=C/c2ccc(-c3ccc(S(=O)(=O)Nc4ncccn4)cc3)o2)cc1 the results were MBD2 inh inactive, UHRF1 MBD2 ctr 70, DNMT1 block inactive, SUMO1 PPI mod inactive and NS3 helicase inh inactive.
`Cc1nc(-c2ccccc2)sc1C(=O)CSc1ccc(F)cc1` gave DSG3 Ab inh inactive, MBD2 inh inactive, UHRF1 MBD2 ctr inactive, DNMT1 block inactive, SUMO1 PPI mod inactive and NS3 helicase inh inactive.
O=C1C(NC(=O)N2c3ccccc3C=Cc3ccccc32)CCCCN1Cc1ccc(Cl)cc1 (stereo not given) was read as MBD2 inh inactive and UHRF1 MBD2 ctr 27.2.
For O=S(=O)(c1ccccc1)c1nc(-c2ccccc2Cl)oc1NCCN1CCOCC1 the results were DSG3 Ab inh inactive, MBD2 inh inactive, UHRF1 MBD2 ctr inactive, DNMT1 block inactive, SUMO1 PPI mod inactive and NS3 helicase inh inactive.
COc1cc2c(C)nc3c(cnn3-c3ccccc3)c2cc1OC was read as DSG3 Ab inh inactive, MBD2 inh inactive, UHRF1 MBD2 ctr inactive, DNMT1 block inactive, SUMO1 PPI mod inactive and NS3 helicase inh inactive.
Screening COc1ccc2c(c1)c(=O)oc1cc(OCC(=O)NCC3CCC(C(=O)O)CC3)ccc12 (stereo not given) returned DSG3 Ab inh -19, MBD2 inh inactive, UHRF1 MBD2 ctr inactive, DNMT1 block inactive, SUMO1 PPI mod inactive and NS3 helicase inh inactive.
COc1ccc(CC(=O)N2CCN(C(=O)Cc3ccc(OC)c(OC)c3)CC2)cc1OC was read as DSG3 Ab inh inactive, MBD2 inh inactive, UHRF1 MBD2 ctr inactive, DNMT1 block inactive and SUMO1 PPI mod inactive.
CCOC(=O)N1CCC(n2c(SCC(=O)c3ccccc3)nc3ccsc3c2=O)CC1 was read as DSG3 Ab inh 85, MBD2 inh inactive, UHRF1 MBD2 ctr inactive, DNMT1 block inactive, SUMO1 PPI mod inactive and NS3 helicase inh inactive.
Screening COC(CNC(=O)c1ccc(CS(=O)(=O)c2ccc(C)cc2)o1)OC returned DSG3 Ab inh inactive, MBD2 inh inactive, UHRF1 MBD2 ctr inactive, DNMT1 block inactive, SUMO1 PPI mod inactive and NS3 helicase inh inactive.
For CCOC(=O)N1CCN(c2cc(=O)n(-c3ccccc3C)c(=O)[nH]2)CC1 the results were DSG3 Ab inh inactive, MBD2 inh inactive, UHRF1 MBD2 ctr inactive, DNMT1 block inactive, SUMO1 PPI mod inactive and NS3 helicase inh inactive.
Cc1ccc(NC(=O)c2c3c(nc4ccccc24)CCC3)cc1S(=O)(=O)N(C)C was read as DSG3 Ab inh 45.4, MBD2 inh inactive, UHRF1 MBD2 ctr inactive, DNMT1 block inactive, SUMO1 PPI mod inactive and NS3 helicase inh inactive.
Screening Cc1ccc(CN(C(=O)c2cc(=O)c3cc(C)cc(C)c3o2)C2CCS(=O)(=O)C2)cc1 (stereo not given) returned DSG3 Ab inh inactive, MBD2 inh inactive, UHRF1 MBD2 ctr inactive, DNMT1 block inactive, SUMO1 PPI mod inactive and NS3 helicase inh inactive.
For CCNC(=S)N=Nc1c(O)[nH]c2ccc([N+](=O)[O-])cc12 the results were DSG3 Ab inh 40, MBD2 inh inactive, UHRF1 MBD2 ctr inactive, DNMT1 block inactive, SUMO1 PPI mod inactive and NS3 helicase inh inactive.
Screening CC(C)(C)[C@@H]1C=C(C(=O)NC2CC2)O[C@H](OCc2ccc(CO)cc2)C1 returned DSG3 Ab inh inactive, MBD2 inh inactive, UHRF1 MBD2 ctr 37, DNMT1 block inactive, SUMO1 PPI mod inactive and NS3 helicase inh inactive.
Cc1ccc2c(CN(C)Cc3ccccc3)cc(=O)oc2c1C was read as DSG3 Ab inh 63.9, MBD2 inh inactive, UHRF1 MBD2 ctr inactive, DNMT1 block inactive, SUMO1 PPI mod inactive and NS3 helicase inh inactive.
`COc1ccc(-c2nnc(Nc3ccc(S(=O)(=O)Nc4nccs4)cc3)c3ccccc23)cc1` gave DSG3 Ab inh inactive, MBD2 inh inactive, UHRF1 MBD2 ctr inactive, DNMT1 block inactive, SUMO1 PPI mod 44 and NS3 helicase inh inactive.
Cn1c(=O)n(Cc2ccccc2)c2ccccc21 was read as DSG3 Ab inh inactive, MBD2 inh inactive, UHRF1 MBD2 ctr inactive, DNMT1 block inactive, SUMO1 PPI mod inactive and NS3 helicase inh inactive.
`O=C(c1cccc(C(F)(F)F)c1)c1c[nH]c(C(=O)NCC2CCCO2)c1` (stereo not given) gave MBD2 inh inactive, UHRF1 MBD2 ctr 24.4, DNMT1 block inactive, SUMO1 PPI mod inactive and NS3 helicase inh inactive.
`CNS(=O)(=O)c1cccc(C(=O)OCC(=O)N2CCCC2)c1` gave DSG3 Ab inh inactive, MBD2 inh inactive, UHRF1 MBD2 ctr inactive, DNMT1 block inactive, SUMO1 PPI mod inactive and NS3 helicase inh inactive.
For Cc1cc(NC(=O)COC(=O)C2CC(=O)N(c3ccc(C)c(Cl)c3)C2)no1 (stereo not given) the results were DSG3 Ab inh inactive, MBD2 inh inactive, UHRF1 MBD2 ctr inactive, DNMT1 block inactive, SUMO1 PPI mod inactive and NS3 helicase inh inactive.
`Cc1csc(NC(=O)CSC2=NCCS2)n1` gave DSG3 Ab inh inactive, MBD2 inh inactive, UHRF1 MBD2 ctr inactive, DNMT1 block inactive, SUMO1 PPI mod inactive and NS3 helicase inh inactive.
Screening O=C(Nc1ccc2cn[nH]c2c1)c1c(Cl)cccc1Cl returned DSG3 Ab inh inactive, MBD2 inh inactive, UHRF1 MBD2 ctr 22, DNMT1 block inactive, SUMO1 PPI mod inactive and NS3 helicase inh inactive.
Screening Cc1ccc(C(=O)Nc2cccc(S(=O)(=O)N(C)c3ccccc3)c2)o1 returned DSG3 Ab inh inactive, MBD2 inh inactive, UHRF1 MBD2 ctr inactive, DNMT1 block inactive and SUMO1 PPI mod inactive.
COc1cccc(N2CC(NC(=O)c3cccc4ccccc34)CC2=O)c1 (stereo not given) was read as DSG3 Ab inh inactive, MBD2 inh inactive, UHRF1 MBD2 ctr 33.6, DNMT1 block inactive and SUMO1 PPI mod inactive.
`CC(=O)Nc1ccc(S(=O)(=O)/N=C2/NC(=O)/C(=C\c3ccco3)S2)cc1` gave DSG3 Ab inh inactive, MBD2 inh inactive, UHRF1 MBD2 ctr 31, DNMT1 block 51, SUMO1 PPI mod inactive and NS3 helicase inh inactive.
O=C(O)c1ccc(-c2ccc(/C=N/Nc3ccc([N+](=O)[O-])cc3)o2)cc1 was read as DSG3 Ab inh 6.2, MBD2 inh inactive, UHRF1 MBD2 ctr inactive, DNMT1 block inactive, SUMO1 PPI mod inactive and NS3 helicase inh inactive.
`Cc1ccc(NS(=O)(=O)c2cccc(C(=O)NCC3(N(C)C)CCCCC3)c2)cc1` gave DSG3 Ab inh inactive, MBD2 inh inactive, UHRF1 MBD2 ctr inactive, DNMT1 block inactive, SUMO1 PPI mod inactive and NS3 helicase inh inactive.
COC(=O)c1cc(OC)c(OC)cc1NC(=O)C1CCC(=O)N1S(=O)(=O)c1ccc(C)cc1 (stereo not given) was read as MBD2 inh inactive, UHRF1 MBD2 ctr inactive, DNMT1 block inactive, SUMO1 PPI mod inactive and NS3 helicase inh inactive.
